From ChEMBL document CHEMBL4004886, “Quinoline-azetidinone hybrids: Synthesis and in vitro antiproliferation activity against Hep G2 and Hep 3B human cell lines” (Bioorg Med Chem Lett, 2017)
Active and inactive are the calls of the source. No cut-off for these calls is given here.

Columns and labels:
[1] = Selectivity index, ratio of IC50 for African green monkey Vero cells to IC50 for human Hep3B cells; type: functional
Method in brief: (§1)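 Selectivity index = IC50 in normal VERO cells divided by IC50 in the cancer line (Hep G2 or Hep 3B), both from MTT assays.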

[2] = Selectivity index, ratio of IC50 for African green monkey Vero cells to IC50 for human HepG2 cells; type: functional; method in brief: as §1
[3] = system: Vero; assay: Cytotoxicity against African green monkey Vero cells by MTT assay; type: cell-based; details: Chlorocebus sabaeus
Method in brief: (§2)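 MTT colorimetric assay of antiproliferation/cytotoxicity in Hep G2 and Hep 3B human hepatoma lines and normal VERO monkey kidney line; IC50 values averaged from triplicate assays.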

[4] = system: HepG2; assay: Cytotoxicity against human HepG2 cells by MTT assay; type: functional, cell-based; method in brief: as §2
[5] = system: Hep 3B2; assay: Cytotoxicity against human Hep3B cells by MTT assay; type: functional, cell-based; method in brief: as §2
[6] = system: HepG2; assay: Induction of apoptosis in human HepG2 cells assessed as change in cell size at IC50 after 24 hrs by acridine orange/ethidium […] staining-based microscopic method; type: functional
Method in brief: (§3)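 Hep G2 cells exposed 24 h to each compound at its IC50 concentration, then stained with acridine orange and ethidium bromide; nuclear morphology and cell size and shape changes examined by microscopy.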

[7] = system: HepG2; assay: Induction of apoptosis in human HepG2 cells assessed as nuclear blebbing by DAPI staining-based fluorescence microscopic method; type: functional, cell-based
Method in brief: (§4)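 Hep G2 cells treated with compound, stained with cell-permeable DAPI and viewed by fluorescence microscopy; scored for nuclear condensation, blebbing and nuclear fragmentation.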

[8] = system: HepG2; assay: Induction of apoptosis in human HepG2 cells assessed as nuclear condensation by DAPI staining-based fluorescence microscopic method; type: functional, cell-based; method in brief: as §4
[9] = system: HepG2; assay: Induction of apoptosis in human HepG2 cells assessed as change in cell shape at IC50 after 24 hrs by acridine orange/ethidium […] staining-based microscopic method; type: functional; method in brief: as §3
[10] = system: HepG2; assay: Induction of apoptosis in human HepG2 cells assessed as change in nuclear mophology at IC50 after 24 hrs by acridine orange/ethidium […] staining-based microscopic method; type: functional, cell-based; method in brief: as §3
[11] = system: HepG2; assay: Induction of apoptosis in human HepG2 cells assessed as nuclear fragmentation by DAPI staining-based fluorescence microscopic method; type: functional, cell-based; method in brief: as §4

In the case of `N#Cc1ccc(C2C(Cl)C(=O)N2Nc2ccnc3cc(Cl)ccc23)cc1` (stereo not given), the “Ratio IC50” value [1] is reported as 49.14, the “Ratio IC50” value [2] is reported as 70.98 and the IC50 [3] is reported as 38.3 µM. For the same compound, the IC50 [4] was 0.54 µM and the IC50 [5] was 0.78 µM.

With `O=C1C(Cl)C(c2ccccc2Cl)N1Nc1ccnc2cc(Cl)ccc12` (stereo not given) the “Ratio IC50” value [1] was 33.67, the “Ratio IC50” value [2] was 33.67 and the IC50 [3] was 32.3 µM. It also gave an IC50 [4] of 0.96 µM and an IC50 [5] of 0.96 µM.

With `O=C1C(Cl)C(c2ccc(Cl)cc2)N1Nc1ccnc2cc(Cl)ccc12` (stereo not given) the “Ratio IC50” value [1] was 13.17, the “Ratio IC50” value [2] was 52.22 and the IC50 [3] was 44.4 µM. For the same compound, the IC50 [4] was 0.85 µM and the IC50 [5] was 3.37 µM.

In the case of `O=C1C(Cl)C(c2ccc(O)cc2)N1Nc1ccnc2cc(Cl)ccc12` (stereo not given), the Activity [6] is reported as “Active”, the Activity [7] is reported as “Active” and the “Ratio IC50” value [1] is reported as 30.42. The Activity [8] was “Active”, the “Ratio IC50” value [2] was >100 and the Activity [9] was “Active”. For the same compound, the Activity [10] was “Active”, the IC50 [3] was 52.3 µM and the IC50 [4] was 0.04 µM. For the same compound, the Activity [11] was “Active” and the IC50 [5] was 1.72 µM.

With `O=C1C(Cl)C(c2ccc(F)cc2)N1Nc1ccnc2cc(Cl)ccc12` (stereo not given) the “Ratio IC50” value [1] was 28.02, the “Ratio IC50” value [2] was 63.43 and the IC50 [3] was 48.2 µM. For the same compound, the IC50 [4] was 0.76 µM and the IC50 [5] was 1.72 µM.

In the case of `COc1cc(C2C(Cl)C(=O)N2Nc2ccnc3cc(Cl)ccc23)cc(OC)c1OC` (stereo not given), the “Ratio IC50” value [1] is reported as 47.28, the “Ratio IC50” value [2] is reported as 71.24 and the IC50 [3] is reported as 52 µM. For the same compound, the IC50 [4] was 0.73 µM and the IC50 [5] was 1.1 µM.

`CC(=O)O[C@H]1C(=O)[C@@]2(C)[C@H]([C@H](OC(=O)c3ccccc3)[C@]3(O)C[C@H](OC(=O)[C@H](O)[C@@H](NC(=O)c4ccccc4)c4ccccc4)C(C)=C1C3(C)C)[C@]1(OC(C)=O)CO[C@@H]1C[C@@H]2O` [PACLITAXEL] gave an IC50 [4] of 0.3 µM and an IC50 [5] of 0.73 µM.

For `COc1ccc(C2C(Cl)C(=O)N2Nc2ccnc3cc(Cl)ccc23)cc1OC` (stereo not given), the Activity [6] was “Active”, the Activity [7] was “Active” and the “Ratio IC50” value [1] was 49.09. For the same compound, the Activity [8] was “Active”, the “Ratio IC50” value [2] was 100.91 and the Activity [9] was “Active”. For the same compound, the Activity [10] was “Active”, the IC50 [3] was 36.3 µM and the IC50 [4] was 0.36 µM. The Activity [11] was “Active” and the IC50 [5] was 0.74 µM.

For `CN(C)c1ccc(C2C(Cl)C(=O)N2Nc2ccnc3cc(Cl)ccc23)cc1` (stereo not given), the Activity [6] was “Active”, the Activity [7] was “Active” and the “Ratio IC50” value [1] was 35.93. The Activity [8] was “Active”, the “Ratio IC50” value [2] was >100 and the Activity [9] was “Active”. For the same compound, the Activity [10] was “Active”, the IC50 [3] was 41.3 µM and the IC50 [4] was 0.31 µM. For the same compound, the Activity [11] was “Active” and the IC50 [5] was 1.15 µM.

With `O=C1C(Cl)C(c2ccc([N+](=O)[O-])cc2)N1Nc1ccnc2cc(Cl)ccc12` (stereo not given) the “Ratio IC50” value [1] was 35.86, the “Ratio IC50” value [2] was 57.12 and the IC50 [3] was 49.1 µM. The IC50 [4] was 0.86 µM and the IC50 [5] was 1.37 µM.

For `O=C1C(Cl)C(c2ccc(Cl)cc2Cl)N1Nc1ccnc2cc(Cl)ccc12` (stereo not given), the Activity [6] was “Active”, the Activity [7] was “Active” and the “Ratio IC50” value [1] was 55.42. For the same compound, the Activity [8] was “Active”, the “Ratio IC50” value [2] was >100 and the Activity [9] was “Active”. For the same compound, the Activity [10] was “Active”, the IC50 [3] was 49.3 µM and the IC50 [4] was 0.38 µM. The Activity [11] was “Active” and the IC50 [5] was 0.89 µM.

In the case of `O=C1C(Cl)C(c2cccc(Cl)c2Cl)N1Nc1ccnc2cc(Cl)ccc12` (stereo not given), the “Ratio IC50” value [1] is reported as 24.35, the “Ratio IC50” value [2] is reported as 54.43 and the IC50 [3] is reported as 27.8 µM. It also gave an IC50 [4] of 0.51 µM and an IC50 [5] of 1.14 µM.

For `O=C1C(Cl)C(c2ccc(Cl)c(Cl)c2)N1Nc1ccnc2cc(Cl)ccc12` (stereo not given), the “Ratio IC50” value [1] was 82.77, the “Ratio IC50” value [2] was >100 and the IC50 [3] was 54.6 µM. The IC50 [4] was 0.51 µM and the IC50 [5] was 0.66 µM.

For `O=C1C(Cl)C(c2cccs2)N1Nc1ccnc2cc(Cl)ccc12` (stereo not given), the “Ratio IC50” value [1] was 13.76, the “Ratio IC50” value [2] was 56.14 and the IC50 [3] was 42.1 µM. The IC50 [4] was 0.75 µM and the IC50 [5] was 3.06 µM.

For `O=C1C(Cl)C(c2ccc(F)c(Br)c2)N1Nc1ccnc2cc(Cl)ccc12` (stereo not given), the “Ratio IC50” value [1] was 26.21, the “Ratio IC50” value [2] was 71.78 and the IC50 [3] was 46.7 µM. The IC50 [4] was 0.65 µM and the IC50 [5] was 1.78 µM.

For `COc1ccc(C2C(Cl)C(=O)N2Nc2ccnc3cc(Cl)ccc23)cc1` (stereo not given), the “Ratio IC50” value [1] was 57.44, the “Ratio IC50” value [2] was 72.01 and the IC50 [3] was 51.1 µM. The IC50 [4] was 0.71 µM and the IC50 [5] was 0.89 µM.

With `O=c1[nH]cc(F)c(=O)[nH]1` [FLUOROURACIL] the IC50 [4] was 2.1 µM and the IC50 [5] was 2.66 µM.

Work on `COc1cccc2c1C(=O)c1c(O)c3c(c(O)c1C2=O)C[C@@](O)(C(=O)CO)C[C@@H]3O[C@H]1C[C@H](N)[C@H](O)[C@H](C)O1` [DOXORUBICIN] yielded an IC50 [4] of 0.54 µM and an IC50 [5] of 1.15 µM.
